Laboratory results from ChEMBL document CHEMBL1135980, “Novel angular benzophenazines: dual topoisomerase I and topoisomerase II inhibitors as potential anticancer agents” (J Med Chem, 2002).

Assays:
[1] = system: COR-L23; assay: Cytotoxicity measured with the drug resistant human non small cell lung carcinoma cell line COR-L23 (COR-L23/R) which over expresses multidrug resistance associated with protein(MRP); format: functional, cell-based
How it was run: (§1)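 COR-L23/P (parental) or COR-L23/R (MRP-overexpressing) human NSCLC cells; compound added, then 5-6 days incubation; proliferation read by sulforhodamine B staining.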

[2] = system: NCI-H69; assay: Rf is the resistance factor and is the ratio of the IC50 on the resistant cell line over the IC50 on the parental H69/P cell line; format: functional, Homo sapiens
How it was run: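 Resistance factor computed as IC50 in H69/LX4 (Pgp-overexpressing) divided by IC50 in H69/P. Both IC50s come from a 5-6 day Alamar Blue proliferation assay.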

[3] = system: NCI-H69; assay: Cytotoxicity measured using the drug resistant, P-glycoprotein (Pgp) expressing human small cell lung carcinoma cell line H69/LX4; format: functional, cell-based
How it was run: (§2)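 H69/P (parental) or H69/LX4 (P-glycoprotein-overexpressing) human SCLC cells; compound added, then 5-6 days incubation; proliferation read with Alamar Blue.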

[4] = system: COR-L23; assay: Cytotoxicity measured using the COR-L23 parental (COR-L23/P) human non small cell lung carcinoma cell line; format: functional, cell-based; how it was run: as §1
[5] = Rf is the resistance factor and is the ratio of the IC50 on the resistant cell line over the IC50 on the parental COR-L23/P cell line; conditions: human
How it was run: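 Resistance factor computed as IC50 in COR-L23/R (MRP-overexpressing) divided by IC50 in COR-L23/P. Both IC50s come from a 5-6 day sulforhodamine B proliferation assay.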

[6] = pharmacokinetics in female BALB/c mice measured as Cmax after 20 mg/kg iv administration; format: ADME, organism-based; set-up: dose 20 mg/kg, route intravenous; conditions: mouse, in vivo
How it was run: (§3)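 Female Balb/c mice dosed intravenously at 20 or 50 mg/kg. Blood taken by cardiac puncture under anaesthesia into heparinized syringes at times from 2 min to 24 h. Plasma prepared by centrifugation and drug measured by HPLC; plasma PK parameters derived.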

[7] = system: Mus musculus; assay: pharmacokinetics in female BALB/c mice measured as AUC after 50 mg/kg Preoral administration; format: ADME, organism-based; set-up: dose 50 mg/kg; conditions: in vivo, po
How it was run: (§4)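 Female Balb/c mice given 50 mg/kg by oral gavage. Blood taken by cardiac puncture under anaesthesia into heparinized syringes at 2 min-24 h. Plasma analyzed by HPLC; plasma PK parameters derived, with oral bioavailability relative to iv dosing.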

[8] = pharmacokinetics in female BALB/c mice measured as Vss after 50 mg/kg iv administration; format: ADME, organism-based; set-up: dose 50 mg/kg, route intravenous; conditions: mouse, in vivo, read-out: Vss; how it was run: as §3
[9] = pharmacokinetics in female BALB/c mice measured as Cl after 20 mg/kg iv administration; format: ADME, organism-based; set-up: dose 20 mg/kg, route intravenous; conditions: mouse, in vivo; how it was run: as §3
[10] = pharmacokinetics in female BALB/c mice measured as Cmax after 50 mg/kg Preoral administration; format: ADME, organism-based; set-up: route oral, dose 50 mg/kg; conditions: mouse, in vivo, po; how it was run: as §4
[11] = pharmacokinetics in female BALB/c mice measured as Kel after 50 mg/kg iv administration; format: ADME, organism-based; set-up: dose 50 mg/kg, route intravenous; conditions: mouse, in vivo; how it was run: as §3
[12] = pharmacokinetics in female BALB/c mice measured as Cmax after 50 mg/kg iv administration; format: ADME, organism-based; set-up: dose 50 mg/kg, route intravenous; conditions: mouse, in vivo; how it was run: as §3
[13] = pharmacokinetics in female BALB/c mice measured as Kel after 50 mg/kg Preoral administration; format: ADME, organism-based; set-up: dose 50 mg/kg; conditions: mouse, in vivo, po; how it was run: as §4
[14] = pharmacokinetics in female BALB/c mice measured as Cl after 50 mg/kg iv administration; format: ADME, organism-based; set-up: dose 50 mg/kg, route intravenous; conditions: mouse, in vivo; how it was run: as §3
[15] = system: Mus musculus; assay: pharmacokinetics in female BALB/c mice measured as AUC after 20 mg/kg iv administration; format: ADME, organism-based; set-up: dose 20 mg/kg, route intravenous; conditions: in vivo; how it was run: as §3
[16] = pharmacokinetics in female BALB/c mice measured as Vss after 20 mg/kg iv administration; format: ADME, organism-based; set-up: dose 20 mg/kg, route intravenous; conditions: mouse, in vivo, read-out: Vss; how it was run: as §3
[17] = pharmacokinetics in female BALB/c mice measured as Kel after 20 mg/kg iv administration; format: ADME, organism-based; set-up: dose 20 mg/kg, route intravenous; conditions: mouse, in vivo; how it was run: as §3
[18] = pharmacokinetics in female BALB/c mice measured as bioavailability (F) after 50 mg/kg peroral administration; format: ADME, organism-based; conditions: mouse, in vivo, po; how it was run: as §4
[19] = system: Mus musculus; assay: pharmacokinetics in female BALB/c mice measured as AUC after 50 mg/kg iv administration; format: ADME, organism-based; set-up: dose 50 mg/kg, route intravenous; conditions: in vivo; how it was run: as §3
[20] = system: NCI-H69; assay: Cytotoxicity measured using the H69 parental (H69/P) human small cell lung carcinoma cell line; format: functional, cell-based; how it was run: as §2

Row | Compound | IC50 [1] | Rf [2] | IC50 [3] | IC50 [4] | IC50 [20] | other results
1 | CC[C@@]1(O)C(=O)OCc2c1cc1n(c2=O)Cc2cc3c(CN(C)C)c(O)ccc3nc2-1 [TOPOTECAN] | 0.02 µM | 3.9 | 0.0629 µM | 0.0132 µM | – | –
2 | COc1cccc2c1ccc1nc3cccc(C(=O)N[C@H](C)CN(C)C)c3nc12 | 0.0121 µM | 1.2 | 0.029 µM | 0.0101 µM | – | Rf [5]: 1.2; Cmax [6]: 0.8 µg/mL; AUC [7]: 114 ug min m-1; Vd [8]: 1.9 L; clearance [9]: 6.3 mL/min; Cmax [10]: 0.35 µg/mL; k el [11]: 5e-05 s⁻¹; Cmax [12]: 2.9 µg/mL; k el [13]: 3.33e-05 s⁻¹; clearance [14]: 6.4 mL/min; AUC [15]: 64 ug min m-1; Vd [16]: 1.3 L; k el [17]: 7.33e-05 s⁻¹; bioavailability [18]: 72%; AUC [19]: 156 ug min m-1
3 | CN(C)CCNC(=O)c1cccc2nc3ccc4c([N+](=O)[O-])cccc4c3nc12 | 0.024 µM | 1.3 | 0.12 µM | 0.02 µM | 0.096 µM | Rf [5]: 1.2
4 | CN(C)CCNC(=O)c1cccc2nc3ccc4c(O)cccc4c3nc12 | 0.017 µM | 1.4 | 0.048 µM | 0.015 µM | 0.035 µM | Rf [5]: 1.1
5 | COc1cccc2c1C(=O)c1c(O)c3c(c(O)c1C2=O)C[C@@](O)(C(=O)CO)C[C@@H]3O[C@H]1C[C@H](N)[C@H](O)[C@H](C)O1 [DOXORUBICIN] | 0.319 µM | 142 | 3.87 µM | 0.0201 µM | – | –
6 | COc1cccc2c1ccc1nc3cccc(C(=O)NCCN(C)C)c3nc12 | 0.02 µM | 1.4 | 0.049 µM | 0.014 µM | – | Rf [5]: 1.4
7 | CN(C)CCNC(=O)c1cccc2nc3ccc4cc(O)ccc4c3nc12 | 0.096 µM | 1.8 | 0.193 µM | 0.067 µM | 0.109 µM | Rf [5]: 1.4
8 | CN(C)CCNC(=O)c1cccc2nc3ccc4ccccc4c3nc12 | 0.14 µM | 1.9 | 0.13 µM | 0.102 µM | – | Rf [5]: 1.4
9 | COc1cccc2c1ccc1nc3cccc(C(=O)NCC(O)CN)c3nc12 (centres undefined) | – | >9.7 | > 5 µM | – | 0.515 µM | –
10 | CCOc1cccc2c1ccc1nc3cccc(C(=O)NCCN(C)C)c3nc12 | – | 3.7 | 0.182 µM | – | 0.049 µM | –
11 | COc1cccc2c1ccc1nc3cccc(C(=O)N[C@@H](CN(C)C)C(C)C)c3nc12 | – | 1 | 0.02 µM | – | 0.021 µM | –
12 | CC(=O)Oc1cccc2c1ccc1nc3cccc(C(=O)NCCN(C)C)c3nc12 | – | 2.8 | 0.067 µM | – | 0.024 µM | –
13 | C#CCOc1cccc2c1ccc1nc3cccc(C(=O)NCCN(C)C)c3nc12 | – | 1.5 | 0.061 µM | – | 0.04 µM | –
14 | CCOC(=O)COc1cccc2c1ccc1nc3cccc(C(=O)NCCN(C)C)c3nc12 | – | 0.9 | 0.506 µM | – | 0.587 µM | –
15 | CN(C)CCNC(=O)c1cccc2nc3ccc4c(OCc5ccccc5)cccc4c3nc12 | – | 1.6 | 0.882 µM | – | 0.556 µM | –
16 | CN(C)CCNC(=O)c1cccc2nc3ccc4c(OCC(N)=O)cccc4c3nc12 | – | 3.7 | 0.328 µM | – | 0.089 µM | –
17 | CN(C)CCNC(=O)c1cccc2nc3ccc4c(S(C)(=O)=O)cccc4c3nc12 | – | 2.8 | 3.81 µM | – | 1.36 µM | –
18 | COc1cccc2c1ccc1nc3cccc(C(=O)NCC(C)N(C)C)c3nc12 (centres undefined) | – | 1.2 | 0.126 µM | – | 0.101 µM | –
19 | COc1cccc2c1ccc1nc3cc(Cl)cc(C(=O)NCCN(C)C)c3nc12 | – | 1 | 0.021 µM | – | 0.02 µM | –
20 | CCNC(=O)Oc1cccc2c1ccc1nc3cccc(C(=O)NCCN(C)C)c3nc12 | – | 1.6 | 0.103 µM | – | 0.064 µM | –
21 | CN(C)CCNC(=O)c1cccc2nc3ccc4c(NCC#N)cccc4c3nc12 | – | 1.5 | 0.155 µM | – | 0.103 µM | –
22 | COc1cccc2c1ccc1nc3cccc(C(=O)N[C@@H]4CCN(C)C4)c3nc12 | – | 1.6 | 0.128 µM | – | 0.079 µM | –
23 | CN(C)CCNC(=O)c1cccc2nc3ccc4c(C#N)cccc4c3nc12 | – | 1.5 | 0.147 µM | – | 0.101 µM | –
24 | COc1cccc2c1ccc1nc3cccc(C(=O)NC(C)CN(C)C)c3nc12 (centres undefined) | – | 1.4 | 0.044 µM | – | 0.03 µM | –
25 | COc1cccc2c1ccc1nc3cccc(C(=O)NC(C)(C)CN(C)C)c3nc12 | – | 1.5 | 0.642 µM | – | 0.435 µM | –
26 | COc1cc(C(=O)NCCN(C)C)c2nc3c(ccc4c(OC)cccc43)nc2c1 | – | 1.3 | 0.025 µM | – | 0.019 µM | –
27 | COc1cccc2c1ccc1nc3cccc(C(=O)NC(CCO)CN(C)C)c3nc12 (centres undefined) | – | 1.1 | 0.028 µM | – | 0.026 µM | –
28 | CN(C)CCNC(=O)c1cccc2nc3ccc4c(NS(C)(=O)=O)cccc4c3nc12 | – | 2.3 | 4.99 µM | – | 2.13 µM | –
29 | CN(C)CCNC(=O)c1cccc2nc3ccc4c(Cl)cccc4c3nc12 | – | 1.4 | 0.159 µM | – | 0.117 µM | –
30 | COc1ccc2c(ccc3nc4cccc(C(=O)NCCN(C)C)c4nc32)c1 | 0.079 µM | 1.3 | 0.185 µM | 0.068 µM | 0.141 µM | Rf [5]: 1.2
